Results from ChEMBL document CHEMBL3399938, “Chemopreventive flavonoids from Millettia pulchra Kurz var-laxior (Dunn) Z.Wei (Yulangsan) function as Michael reaction acceptors” (Bioorg Med Chem Lett, 2015).

Columns and labels:
[1] = target: NAD(P)H dehydrogenase [quinone] 1 (Mus musculus) (UniProt Q64669); test: Induction of NQO1 activity in mouse Hepa-1c1c7 cells assessed as induction ratio at 20 uM after 48 hr by NADPH-dependent MTT assay relative to control; format: cell-based
How it was run: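 Hepa 1c1c7 cells were seeded at 1 × 10^4 cells/mL in α-MEM with 10% FBS, grown 24 h (5% CO2, 37 °C), then exposed to sample for 24 h. Lysis used 0.8% digitonin in 2 mM EDTA (pH 7.8) for 10 min at 37 °C. A menadione/NADP/glucose-6-phosphate dehydrogenase mix with 0.72 mM MTT was added, then read at 590 nm after 3 min shaking. IR = NQO1 activity of sample-treated over DMSO-treated cells; mean ± SE of three independent experiments.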

[2] = Retention time of the compound by UPLC analysis; format: physicochemical; settings: in the assay text read “preparative reverse-phase HPLC” for “UPLC”
[3] = Cytotoxicity against mouse Hepa-1c1c7 cells assessed as cell viability at 20 uM […]; format: functional; settings: read-out: Activity
How it was run: (§1)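 Hepa 1c1c7 cells were seeded at 1 × 10^4 cells/mL in α-MEM with 10% FBS and 0.1% penicillin–streptomycin, then grown 24 h at 37 °C in 5% CO2. Medium was replaced with fresh medium containing sample for another 24 h. Cells were then stained with 0.2% crystal violet in 2% ethanol for 10 min, washed and dried. Bound dye was dissolved in 0.5% SDS in 50% ethanol and read at 595 nm.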

[4] = target: NAD(P)H dehydrogenase [quinone] 1 (Mus musculus) (UniProt Q64669); test: Induction of NQO1 activity in mouse Hepa-1c1c7 cells assessed as induction ratio at 10 uM […] by NADPH-dependent MTT assay relative to control; format: cell-based
[5] = Cytotoxicity against mouse Hepa-1c1c7 cells assessed as cell viability at 10 uM […]; format: functional; settings: read-out: Activity; how it was run: as §1

NAD(P)H dehydrogenase [quinone] 1 (Mus musculus), sequence (Q64669 whole entry): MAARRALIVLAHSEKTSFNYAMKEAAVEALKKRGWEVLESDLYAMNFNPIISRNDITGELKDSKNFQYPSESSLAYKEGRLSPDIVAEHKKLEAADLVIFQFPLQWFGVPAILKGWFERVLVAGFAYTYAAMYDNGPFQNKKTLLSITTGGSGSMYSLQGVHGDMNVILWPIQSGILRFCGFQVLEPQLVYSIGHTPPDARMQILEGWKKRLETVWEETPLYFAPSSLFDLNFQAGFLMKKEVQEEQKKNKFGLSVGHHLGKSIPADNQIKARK

SMILES	Ratio [1]	Retention_time [2]	viability at 20 µM [3]	Ratio [4]	viability at 10 µM [5]
O=C(/C=C/c1ccccc1)c1ccc2occc2c1O	1.75	58 min	90%		
COc1c(-c2ccccc2)oc2c(ccc3occc32)c1=O [KARANJIN]	1.57		100%		
CC1(C)C=Cc2c(ccc3c2OC(c2ccccc2)CC3=O)O1 (centres undefined)	1.54		114%		
COc1c(C(=O)/C=C/c2ccccc2)ccc2occc12	2.01		81%		
COc1cc2c(=O)cc(-c3ccccc3)oc2c2c1OC(C)(C)C=C2	1.4		106%		
O=c1cc(-c2ccccc2)oc2c1ccc1occc12 [LANCEOLATIN B]	1.64		100%		
CC1(C)C=Cc2c(c(O)cc3c(=O)cc(-c4ccccc4)oc23)O1	2.14		71%		
COc1c(C(=O)C[C@@H](OC)c2ccccc2)ccc2occc12	2.07		92%		
COc1cc2c(c(O)c1C(=O)/C=C/c1ccccc1)C=CC(C)(C)O2	2.14	131 min	83%		
O=c1c2c(oc3c1ccc1occc13)-c1ccccc1OC2	1.67		97%		
O=c1cc(-c2ccc(Br)cc2)oc2ccccc12				2.17	109%
CC1(C)C=Cc2c(ccc(C(=O)/C=C/c3ccccc3)c2O)O1 [LONCHOCARPIN]	1.7		84%		
CC1(C)C=Cc2c(ccc3c(=O)cc(-c4ccccc4)oc23)O1	1.6		99%		
COc1cc2c(c3oc(-c4ccccc4)cc(=O)c13)C=CC(C)(C)O2 [CANDIDIN]	2.02		79%		
COc1c(C(=O)/C=C(\O)c2ccccc2)ccc2occc12 [PONGAMOL]	1.69		78%		
COc1c(C(=O)/C=C(\O)c2ccccc2)ccc2c1C=CC(C)(C)O2	1.9		77%		
